# Data published in ChEMBL document CHEMBL1933039, “6-alkylsalicylates are selective Tip60 inhibitors and target the acetyl-CoA binding site” (Eur J Med Chem, 2012).
# Calls of active or inactive are those of the source. The rule behind the calls is not given here.
# Legend:
# [1] = target: Histone acetyltransferase KAT5 (Homo sapiens) (UniProt Q92993); test: Inhibition of Tip60-mediated histone H4 acetylation in human HeLa nuclear extracts at 200 uM after 15 mins by ELISA
# Summary of the method: (§1)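 HeLa nuclear extract (Dignam method) at 2.5 µg/mL final protein as enzyme source. Biotinylated H3 (aa 1–21) or H4 (aa 2–24) peptide immobilized on streptavidin. Reaction run 15 min in 50 mM HEPES pH 7.4, 0.01% Triton X-100, 0.1 mM EDTA, BSA, 1 mM DTT. Anti-acetyl-lysine ELISA readout. Triplicates, normalized to no-inhibitor and no-enzyme controls.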
# [2] = target: Histone acetyltransferase KAT2B (Homo sapiens) (UniProt Q92831); test: Inhibition of human recombinant His-tagged PCAF HAT domain expressed in Escherichia coli BL21(DE3) cells using [14C][…] and histone H3 as substrate at 200 uM after 5 mins by scintillation counting
# Histone acetyltransferase KAT2B (Homo sapiens), sequence (Q92831 whole entry, looked up, the tested form may be a part): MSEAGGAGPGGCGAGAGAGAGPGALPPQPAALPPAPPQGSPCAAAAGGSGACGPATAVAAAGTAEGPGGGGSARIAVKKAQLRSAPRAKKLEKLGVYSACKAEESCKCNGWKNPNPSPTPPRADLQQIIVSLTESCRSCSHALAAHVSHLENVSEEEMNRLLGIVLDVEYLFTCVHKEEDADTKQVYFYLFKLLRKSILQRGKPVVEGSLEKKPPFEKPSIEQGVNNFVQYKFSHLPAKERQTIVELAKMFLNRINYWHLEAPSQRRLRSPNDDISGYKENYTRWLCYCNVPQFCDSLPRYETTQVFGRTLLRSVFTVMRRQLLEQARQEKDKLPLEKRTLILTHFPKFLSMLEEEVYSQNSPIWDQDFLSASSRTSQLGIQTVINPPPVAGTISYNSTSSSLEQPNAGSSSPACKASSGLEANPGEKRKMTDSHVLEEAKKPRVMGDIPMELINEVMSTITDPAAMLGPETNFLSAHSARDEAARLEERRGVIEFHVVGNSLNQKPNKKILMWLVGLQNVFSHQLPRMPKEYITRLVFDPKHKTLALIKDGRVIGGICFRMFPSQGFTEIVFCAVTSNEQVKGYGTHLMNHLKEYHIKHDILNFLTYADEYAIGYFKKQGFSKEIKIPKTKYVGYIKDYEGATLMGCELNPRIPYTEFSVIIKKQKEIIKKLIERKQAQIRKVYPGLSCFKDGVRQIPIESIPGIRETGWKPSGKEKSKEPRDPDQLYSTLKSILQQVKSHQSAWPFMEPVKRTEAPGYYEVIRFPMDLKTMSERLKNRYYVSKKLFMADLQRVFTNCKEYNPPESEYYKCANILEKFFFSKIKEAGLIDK
# [3] = target: Histone acetyltransferase KAT5 (Homo sapiens) (UniProt Q92993); test: Inhibition of His-tagged human recombinant Tip60 expressed in Escherichia coli BL21(DE3) cells using [14C][…] and histone H4 as substrate at 200 uM after 5 mins by scintillation counting
# Summary of the method: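 Single-point screen at 200 µM inhibitor: 100 nM Tip60, 10 µM [14C]Ac-CoA, 100 µM H4-20 peptide in 50 mM HEPES pH 8.0, 0.1 mM EDTA, BSA, 1 mM DTT, 0.1% Triton X-100, 2% DMSO. Components equilibrated 5 min at 30 °C before enzyme start. Products spotted on P81 paper, washed with bicarbonate, counted by scintillation. No-enzyme background subtracted.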
# [4] = target: Histone acetyltransferase KAT5 (Homo sapiens) (UniProt Q92993); test: Inhibition of Tip60-mediated histone H3 acetylation in human HeLa nuclear extracts at 200 uM after 15 mins by ELISA; summary of the method: as §1
# [5] = target: Histone acetyltransferase p300 (Homo sapiens) (UniProt Q09472); test: Inhibition of human recombinant His-tagged p300 HAT domain expressed in Escherichia coli BL21(DE3) cells using [14C][…] and histone H4 as substrate at 200 uM after 5 mins by scintillation counting
# Histone acetyltransferase p300 (Homo sapiens), sequence (Q09472 whole entry, the tested form may be a part): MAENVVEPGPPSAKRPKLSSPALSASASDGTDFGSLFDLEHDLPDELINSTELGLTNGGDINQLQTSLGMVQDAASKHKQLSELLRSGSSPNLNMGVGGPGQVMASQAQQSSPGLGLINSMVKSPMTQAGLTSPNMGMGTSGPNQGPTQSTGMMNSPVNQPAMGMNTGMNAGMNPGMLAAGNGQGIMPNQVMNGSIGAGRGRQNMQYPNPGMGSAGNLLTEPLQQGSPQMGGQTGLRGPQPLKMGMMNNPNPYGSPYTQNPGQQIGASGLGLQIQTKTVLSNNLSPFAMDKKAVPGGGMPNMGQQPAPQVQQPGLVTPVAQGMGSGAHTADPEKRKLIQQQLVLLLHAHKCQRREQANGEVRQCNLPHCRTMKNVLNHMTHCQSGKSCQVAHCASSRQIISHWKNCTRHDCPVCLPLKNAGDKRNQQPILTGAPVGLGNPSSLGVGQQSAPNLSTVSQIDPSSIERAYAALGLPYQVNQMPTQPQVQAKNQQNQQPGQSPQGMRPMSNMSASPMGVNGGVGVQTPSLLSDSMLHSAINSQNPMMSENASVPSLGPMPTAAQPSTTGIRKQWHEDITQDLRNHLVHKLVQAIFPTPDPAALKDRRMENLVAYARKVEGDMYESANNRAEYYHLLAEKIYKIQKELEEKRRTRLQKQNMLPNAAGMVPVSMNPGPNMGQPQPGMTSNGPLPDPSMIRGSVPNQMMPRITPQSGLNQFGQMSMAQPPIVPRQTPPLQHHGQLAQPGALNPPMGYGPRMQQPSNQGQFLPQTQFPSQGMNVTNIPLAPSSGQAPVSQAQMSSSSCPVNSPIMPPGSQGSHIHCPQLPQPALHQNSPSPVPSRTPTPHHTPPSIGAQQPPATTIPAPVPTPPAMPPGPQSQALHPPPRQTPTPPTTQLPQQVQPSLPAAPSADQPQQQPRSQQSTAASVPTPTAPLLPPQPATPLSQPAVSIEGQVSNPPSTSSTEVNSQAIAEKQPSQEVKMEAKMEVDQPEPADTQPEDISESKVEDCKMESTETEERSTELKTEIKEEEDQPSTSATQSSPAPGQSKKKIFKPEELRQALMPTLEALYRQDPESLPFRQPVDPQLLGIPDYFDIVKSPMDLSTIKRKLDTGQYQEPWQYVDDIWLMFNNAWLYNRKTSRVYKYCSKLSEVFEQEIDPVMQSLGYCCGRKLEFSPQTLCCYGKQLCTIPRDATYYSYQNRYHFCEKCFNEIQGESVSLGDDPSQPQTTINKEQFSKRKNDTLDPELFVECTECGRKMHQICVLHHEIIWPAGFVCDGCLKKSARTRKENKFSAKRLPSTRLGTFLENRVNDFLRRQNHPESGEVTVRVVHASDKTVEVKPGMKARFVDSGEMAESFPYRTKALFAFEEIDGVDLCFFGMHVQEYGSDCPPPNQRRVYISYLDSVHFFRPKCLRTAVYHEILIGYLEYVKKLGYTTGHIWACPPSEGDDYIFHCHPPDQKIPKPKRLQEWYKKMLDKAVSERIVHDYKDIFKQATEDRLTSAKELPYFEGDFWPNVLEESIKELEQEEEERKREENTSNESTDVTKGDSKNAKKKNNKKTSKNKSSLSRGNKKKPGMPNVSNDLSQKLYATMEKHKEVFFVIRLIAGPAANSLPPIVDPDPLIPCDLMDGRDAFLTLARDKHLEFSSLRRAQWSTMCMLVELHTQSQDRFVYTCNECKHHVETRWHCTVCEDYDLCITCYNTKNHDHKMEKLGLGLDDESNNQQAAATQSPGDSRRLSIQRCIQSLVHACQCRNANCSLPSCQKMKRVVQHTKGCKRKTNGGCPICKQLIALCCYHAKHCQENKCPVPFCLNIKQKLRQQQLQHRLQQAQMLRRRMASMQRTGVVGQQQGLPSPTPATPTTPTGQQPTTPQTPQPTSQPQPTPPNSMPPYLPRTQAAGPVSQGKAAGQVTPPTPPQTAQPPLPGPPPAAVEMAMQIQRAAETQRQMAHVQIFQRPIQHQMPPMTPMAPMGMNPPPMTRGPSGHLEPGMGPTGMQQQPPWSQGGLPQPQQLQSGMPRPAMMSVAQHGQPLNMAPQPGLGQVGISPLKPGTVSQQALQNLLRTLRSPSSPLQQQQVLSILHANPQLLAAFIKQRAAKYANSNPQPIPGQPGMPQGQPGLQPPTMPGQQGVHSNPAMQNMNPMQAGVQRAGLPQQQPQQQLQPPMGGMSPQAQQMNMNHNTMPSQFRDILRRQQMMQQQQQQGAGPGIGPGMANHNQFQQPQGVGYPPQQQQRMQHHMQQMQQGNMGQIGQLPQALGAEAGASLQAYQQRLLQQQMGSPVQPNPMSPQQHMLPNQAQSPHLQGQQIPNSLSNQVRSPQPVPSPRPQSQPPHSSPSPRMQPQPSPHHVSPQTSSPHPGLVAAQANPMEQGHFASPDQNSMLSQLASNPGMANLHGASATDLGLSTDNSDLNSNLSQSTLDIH
# Summary of the method: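 Single-point screen at 200 µM inhibitor: 5 nM p300, 10 µM [14C]Ac-CoA, 100 µM H4-20 peptide in 50 mM HEPES pH 8.0, EDTA, BSA, DTT, Triton X-100, 2% DMSO, 30 °C. Enzyme-initiated after 5 min equilibration. Radioactivity on P81 paper counted. No-enzyme background subtracted.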
# [6] = target: Histone acetyltransferase KAT5 (Homo sapiens) (UniProt Q92993); test: Inhibition of Tip60-mediated histone H4 acetylation in human HeLa nuclear extracts at 50 uM after 15 mins by ELISA; summary of the method: as §1
# [7] = target: Histone acetyltransferase KAT5 (Homo sapiens) (UniProt Q92993); test: Inhibition of Tip60-mediated histone H3 acetylation in human HeLa nuclear extracts at 50 uM after 15 mins by ELISA; summary of the method: as §1
# [8] = target: Histone acetyltransferase KAT5 (Homo sapiens) (UniProt Q92993)
# [9] = target: T1, Histone acetyltransferase KAT8 (Homo sapiens, UniProt Q9H7Z6); test: Inhibition of human MOF expressed in Escherichia coli BL21(DE3) cells using [14C]AC-CoA and histone H4 as substrate after 5 mins by scintillation counting
# T1 sequence (Q9H7Z6 whole entry): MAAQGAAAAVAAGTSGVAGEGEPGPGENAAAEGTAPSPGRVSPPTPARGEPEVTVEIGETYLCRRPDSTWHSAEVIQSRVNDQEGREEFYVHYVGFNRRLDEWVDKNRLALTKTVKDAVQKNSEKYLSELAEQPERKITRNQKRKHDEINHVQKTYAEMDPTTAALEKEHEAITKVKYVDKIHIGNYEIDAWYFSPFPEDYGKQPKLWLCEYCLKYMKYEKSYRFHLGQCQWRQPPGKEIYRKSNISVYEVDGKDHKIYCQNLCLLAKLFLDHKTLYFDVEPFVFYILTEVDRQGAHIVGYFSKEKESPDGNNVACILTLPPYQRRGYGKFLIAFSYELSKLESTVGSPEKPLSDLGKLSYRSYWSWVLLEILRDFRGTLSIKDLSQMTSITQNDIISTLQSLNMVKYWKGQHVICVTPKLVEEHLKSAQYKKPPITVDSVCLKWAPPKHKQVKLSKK
# [10] = target: Histone acetyltransferase KAT2B (Homo sapiens) (UniProt Q92831); test: Inhibition of human recombinant His-tagged PCAF HAT domain expressed in Escherichia coli BL21(DE3) cells using [14C][…] and histone H3 as substrate at >200 uM after 3.5 mins by scintillation counting
# [11] = target: Histone acetyltransferase KAT5 (Rattus norvegicus) (UniProt Q99MK2); test: Inhibition of Tip60-mediated histone H3 acetylation in rat brain extracts at 30 uM after 15 mins by ELISA
# Histone acetyltransferase KAT5 (Rattus norvegicus), sequence (Q99MK2 whole entry): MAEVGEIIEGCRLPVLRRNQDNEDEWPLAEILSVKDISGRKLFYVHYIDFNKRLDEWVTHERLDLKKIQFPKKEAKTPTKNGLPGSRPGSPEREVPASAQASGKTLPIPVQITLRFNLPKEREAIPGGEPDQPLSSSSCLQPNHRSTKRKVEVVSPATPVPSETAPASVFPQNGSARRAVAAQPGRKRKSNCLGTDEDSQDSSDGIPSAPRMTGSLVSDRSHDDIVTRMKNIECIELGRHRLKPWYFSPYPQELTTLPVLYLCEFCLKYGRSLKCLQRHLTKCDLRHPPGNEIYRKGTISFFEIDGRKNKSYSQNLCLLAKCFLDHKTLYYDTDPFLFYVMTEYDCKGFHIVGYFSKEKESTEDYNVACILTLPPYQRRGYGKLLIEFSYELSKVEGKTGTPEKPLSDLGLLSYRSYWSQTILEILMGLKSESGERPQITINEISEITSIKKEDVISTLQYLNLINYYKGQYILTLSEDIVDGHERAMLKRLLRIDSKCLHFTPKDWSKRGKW
# [12] = target: Histone acetyltransferase KAT5 (Homo sapiens) (UniProt Q92993); remark: listed apart in the source
# [13] = target: Histone acetyltransferase KAT5 (Rattus norvegicus) (UniProt Q99MK2); test: Inhibition of Tip60-mediated histone H3 acetylation in rat brain extracts at 30 uM after 15 mins by ELISA; type: tissue-based
# Summary of the method: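 Rat brain-region nuclear extracts (Dignam method) at 40 µg/mL final protein. Inhibitor at 30 µM. Histone peptide immobilized via streptavidin, 15 min reaction in HEPES pH 7.4 buffer, anti-acetyl-lysine ELISA. Triplicates for each of two animals. Blank values subtracted.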
# [14] = target: Histone acetyltransferase p300 (Homo sapiens) (UniProt Q09472); test: Inhibition of human recombinant His-tagged p300 HAT domain expressed in Escherichia coli BL21(DE3) cells using [14C][…] and histone H4 as substrate at >200 uM after 5 mins by scintillation counting
# Histone acetyltransferase KAT5 (Homo sapiens), sequence (Q92993 whole entry, looked up, the tested form may be a part): as the sequence (Q99MK2 whole entry) above, with S175A counted along it
SMILES,inhibition [1] [%],inhibition [2] [%],inhibition [3],inhibition [4] [%],inhibition [5] [%],inhibition [6],inhibition [7],also measured
CCCCCCCCCCc1cc(O)cc(O)c1C(=O)O,> 50,< 35,> 76%,> 50,< 35,–,–,–
CCCCCOc1ccc(CCc2cccc(O)c2C(=O)O)cc1,> 50,–,–,> 50,–,Active,–,–
CCCCCOc1ccc(CCc2cccc(O)c2C(=O)O)cc1C(C)=O,> 50,< 35,> 76%,> 50,< 35,–,–,–
CCCCCCCCCCCCCCCc1cc(O)cc(O)c1C(=O)O,> 50,< 35,> 76%,> 50,< 35,–,Active,–
CCCCCCCCCCCCCC#Cc1ccccc1C(=O)OC,> 50,–,–,> 50,–,–,–,–
CCCCCCCCCCCCCCCc1ccccc1C(=O)O,> 50,–,–,> 50,–,–,–,–
CCCCCCCCCCCCCCOc1ccc(CCc2cccc(O)c2C(=O)O)cc1,> 50,–,–,> 50,–,Active,–,–
CCCCCCCc1ccc(CCc2cc(O)cc(O)c2C(=O)O)cc1,–,–,–,–,–,–,Active,–
CCCCCCCc1ccc(CCc2cccc(O)c2C(=O)O)cc1,> 50,< 35,88%,> 50,< 35,–,Active,Kii [8]: 78 µM; IC50 [9]: 47 µM; inhibition [10]: 3%; inhibition [11]: Active; Kii [12]: 572 µM; inhibition [13]: Active; inhibition [14]: 30%
CCCCCCCCCCc1cccc(O)c1C(=O)O,> 50,< 35,> 76%,> 50,< 35,Active,Active,–
COCCOc1ccc(CCc2cccc(O)c2C(=O)O)cc1,–,–,Active,–,–,–,–,–
CCCCCCCOc1ccc(CCc2cccc(O)c2C(=O)O)cc1C(C)=O,> 50,–,–,> 50,–,–,Active,–
CCCCCOc1ccc(/C=C\c2cccc(O)c2C(=O)O)cc1,> 50,–,–,> 50,–,Active,–,–
C=CC/C=C\C/C=C\CCCCCCCc1cccc(O)c1C(=O)O,> 50,< 20,> 76%,> 50,< 20,Active,Active,inhibition [11]: Active; inhibition [13]: Active; inhibition [14]: 40%
CC(C)CCCC(C)CCOc1ccc(CCc2cccc(O)c2C(=O)O)cc1 (stereo unspecified),> 50,< 35,> 76%,> 50,< 35,–,Active,–
CCCCCOc1ccc(CCc2cccc(O)c2C(=O)O)cc1C(C)O (stereo unspecified),–,–,Active,–,–,–,–,–
